Marks after values point to notes of the source that are not given here.
Key:
Type in all cases: in vivo, BALB/c/nu nude mice
Settings in all cases: Taxol 5 mg/kg injection twice per week
[1] = tested on: MCF-7/T xenograft; assay: Breast cancer MCF-7/T xenograft model
How it was run: (§1)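 Six-week-old female BALB/c/nu nude mice (16–22 g) bearing MCF-7 or MCF-7/T xenografts, housed at 25°C on a 12-h light/dark cycle. Mice were randomized into four groups of five at a mean tumor volume of 100–250 mm3. Read-outs were RTV T/C and excised tumor weight, as mean ± SD.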

[2] = tested on: MX-1/T xenograft; assay: Breast cancer MX-1/T xenograft model
How it was run: (§2)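 Six-week-old female BALB/c/nu nude mice (15–16 g) bearing MX-1 or MX-1/T xenografts, housed at 25°C on a 12-h light/dark cycle. Mice were randomized into four groups of five once mean tumor volume reached 100–250 mm3. Read-outs were relative tumor volume T/C and excised tumor weight, as mean ± SD.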

[3] = tested on: MCF-7 xenograft; assay: Breast cancer MCF-7 xenograft model
How it was run: as §1

[4] = tested on: MX-1 xenograft; assay: Breast cancer MX-1 xenograft model
How it was run: as §2

SMILES: CC(=O)O[C@H]1C(=O)[C@@]2(C)[C@H]([C@H](OC(=O)c3ccccc3)[C@]3(O)C[C@H](OC(=O)[C@H](O)[C@@H](NC(=O)c4ccccc4)c4ccccc4)C(C)=C1C3(C)C)[C@]1(OC(C)=O)CO[C@@H]1C[C@@H]2O [Taxol]
- Body weight Final ([1]; 33 days): 17.5 ± 2.1 g
- Relative tumor volume x±SD ([1]; 33 days): 12.59±3.17
- Tumor volume Final ([1]; 33 days): 1,871.0±981.5 mm3
- Tumor weight x±SD ([1]; 33 days): 1.36 ± 0.48 g
- Body weight Initial ([1]; before treatment): 16.8 ± 1.9 g
- Tumor volume Initial ([1]; before treatment): 132.5±45.3 mm3
- Body weight Final ([2]; 13 days): 20.4 ± 0.9 g
- Relative tumor volume Treated/control ratio ([2]; 13 days): 95.13%
- Relative tumor volume x±SD ([2]; 13 days): 22.71±11.09
- Tumor volume Final ([2]; 13 days): 2,183.1±1,091.0 mm3
- Tumor weight x±SD ([2]; 13 days): 1.58 ± 0.79 g
- Body weight Initial ([2]; before treatment): 15.6 ± 0.6 g
- Tumor volume Initial ([2]; before treatment): 95.7±17.1 mm3
- Body weight Final ([3]; 33 days): 22.8 ± 2.3 g
- Relative tumor volume Treated/control ratio ([3]; 33 days): 6.75%
- Relative tumor volume x±SD ([3]; 33 days): 0.34±0.22^a
- Tumor volume Final ([3]; 33 days): 68.3±32.5^a mm3
- Tumor weight Inhibition ([3]; 33 days): 96.36%
- Tumor weight x±SD ([3]; 33 days): 0.04±0.02^a g
- Body weight Initial ([3]; before treatment): 21.0 ± 1.6 g
- Tumor volume Initial ([3]; before treatment): 227.4±74.6 mm3
- Body weight Final ([4]; 13 days): 20.8 ± 2.2 g
- Relative tumor volume Treated/control ratio ([4]; 13 days): 55.56%
- Relative tumor volume x±SD ([4]; 13 days): 12.27±2.33^b
- Tumor volume Final ([4]; 13 days): 1,714.4±308.2^a mm3
- Tumor weight Inhibition ([4]; 13 days): 41.56%
- Tumor weight x±SD ([4]; 13 days): 0.94±0.20^a g
- Body weight Initial ([4]; before treatment): 16.0 ± 0.7 g
- Tumor volume Initial ([4]; before treatment): 140.2±13.3 mm3

From publication PMC5783483 (Molecular Medicine Reports, 2017)
